According to paper PMC8322834 (Biochemistry, 2020):
In brackets after ≈: the same amount, converted by molar mass. Entries after “also recorded” stand apart in the source; their conditions may differ. Non-standard residues stand in square brackets, D forms with d. Residues, ends and D or L forms follow the SMILES beside them. *: point of attachment. X1 = N=c1ccc2c(-c3ccc(C(=O)NCCCCCN4C(=O)CC(*)C4=O)cc3C(=O)O)c3ccc(N)c(S(=O)(=O)O)c3oc-2c1S(=O)(=O)O

Assays:
[1] = molecular target: T1, ADP-DnaK (Escherichia coli, UniProt P0A6Y8); assay: steady-state fluorescence anisotropy, direct binding to ADP-DnaK; parameters: species or system E. coli; details: Q taken to be 1.0, Figure S3
T1 sequence (P0A6Y8 whole entry): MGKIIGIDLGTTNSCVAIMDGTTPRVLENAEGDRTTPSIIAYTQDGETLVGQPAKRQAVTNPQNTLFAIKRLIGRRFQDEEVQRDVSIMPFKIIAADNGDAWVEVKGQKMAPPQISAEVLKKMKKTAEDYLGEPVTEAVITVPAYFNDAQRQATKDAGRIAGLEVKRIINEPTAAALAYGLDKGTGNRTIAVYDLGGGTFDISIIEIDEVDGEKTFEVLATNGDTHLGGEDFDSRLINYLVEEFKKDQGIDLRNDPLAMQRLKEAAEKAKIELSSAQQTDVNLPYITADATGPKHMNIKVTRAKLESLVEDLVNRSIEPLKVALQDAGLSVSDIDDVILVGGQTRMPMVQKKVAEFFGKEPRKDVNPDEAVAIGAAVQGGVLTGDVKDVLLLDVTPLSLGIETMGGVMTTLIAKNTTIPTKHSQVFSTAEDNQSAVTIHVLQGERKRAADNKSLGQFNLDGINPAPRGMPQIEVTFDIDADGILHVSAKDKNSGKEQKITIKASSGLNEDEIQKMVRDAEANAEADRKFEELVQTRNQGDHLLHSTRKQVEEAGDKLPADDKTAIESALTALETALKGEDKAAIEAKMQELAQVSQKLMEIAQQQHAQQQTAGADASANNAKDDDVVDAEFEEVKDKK

[2] = system: GroEL/ES; details: c.f. mix, purified GroEL (0.5 μM) / GroES (1.0 μM), 30 °C, 1 hr, Figure S5
[3] = system: wild-type E. coli (ATCC 25922) cells; format: cell-based; details: ATCC 25922, 18 h
[4] = molecular target: T1, ADP-DnaK; assay: steady-state fluorescence anisotropy, competitive binding to ADP-DnaK; parameters: species or system E. coli
[5] = molecular target: DnaK (ADP-state) (Escherichia coli, UniProt P0A6Y8); assay: native gel electrophoresis; format: binding, E. coli
Chain of DnaK (ADP-state) (P0A6Y8 whole entry): as above
How it was run: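 DnaK (5 μM) was incubated with test peptide (0–50 μM, independent samples) for 1 hr at 21.5 ± 0.5 °C. Native gels used 32 mM Tris-acetate pH 7.5 running buffer at 200 V for 5 hrs, water-cooled. DnaK band intensity profiles were fit to a sum of two Gaussians to build binding isotherms. KD1 is the mean of n = 3 independent experiments ± standard error.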

[6] = far-UV circular dichroism; format: physicochemical; details: 1.3 mM HEPES (pH 7.0), room temperature
How it was run: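 Test peptide at 20 μM in 1.3 mM HEPES pH 7.0, room temperature. Far-UV spectra recorded from 190 to 260 nm in 1 nm steps at 20 s/step. Each spectrum is the average of n = 2 independent experiments. Secondary structure was deconvoluted with CONTINLL.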

[7] = system: DnaK/DnaJ/GrpE (K/J/E); details: simple buffer conditions, 400 μM KLR-70, 30 °C, 1 hr
[8] = system: nascent apoMb biosynthesis (cell-free transcription-translation); assay: cell-free expression of apoMb; format: biochemical, E. coli; details: 37 °C, 20 min

| Compound | change in total fluorescence intensity in presence of ADP-DnaK [1] | effect on GroEL/ES-mediated luciferase refolding [2] | MIC [3] | Kd [4] | Kd [5] | secondary structure in solution [6] | inhibition of K/J/E-mediated luciferase refolding [7] | effect on nascent apoMb expression ([8]; 150 μM peptide, Δtig S30 extract, pH 7.0, n = 3) | effect on nascent apoMb synthesis ([8]; 60 – 150 μM KLR-70, Δtig S30 extract, pH 7.0, n = 3) | effect on nascent apoMb synthesis ([8]; 200 – 400 μM KLR-70, Δtig S30 extract, pH 7.0, n = 3) | highest KLR-70 concentration not disrupting cell-free protein expression ([8]; Δtig E. coli cell-free system) |
| --- | --- | --- | --- | --- | --- | --- | --- | --- | --- | --- | --- |
| CC(C)C[C@H](NC(=O)[C@H](CCCCN)NC(=O)[C@H](CCCCN)NC(=O)CNC(=O)[C@H](CCCNC(=N)N)NC(=O)[C@@H](N)CCCNC(=N)N)C(=O)N[C@@H](CC(C)C)C(=O)N[C@@H](CC(C)C)C(=O)N[C@@H](CC(C)C)C(=O)N[C@@H](CC(C)C)C(=O)N[C@@H](CCCCN)C(=O)N[C@@H](CCCCN)C(=O)N[C@@H](CCCCN)C(=O)NCC(=O)N[C@@H](CSC1CC(=O)N(CCCCCNC(=O)c2ccc(-c3c4ccc(=N)c(S(=O)(=O)O)c-4oc4c(S(=O)(=O)O)c(N)ccc34)c(C(=O)O)c2)C1=O)C(=O)O (stereo partly drawn) [KLR-70-C-AF488] (H-RRGKKLLLLLKKKGC(X1)-OH; N-terminus and C-terminus assumed) | no statistically significant changes in total fluorescence intensity | – | – | – | – | – | – | – | – | – | – |
| CC(C)C[C@H](NC(=O)[C@H](CCCCN)NC(=O)[C@H](CCCCN)NC(=O)CNC(=O)[C@H](CCCNC(=N)N)NC(=O)[C@@H](N)CCCNC(=N)N)C(=O)N[C@@H](CC(C)C)C(=O)N[C@@H](CC(C)C)C(=O)N[C@@H](CC(C)C)C(=O)N[C@@H](CC(C)C)C(=O)N[C@@H](CCCCN)C(=O)N[C@@H](CCCCN)C(=O)N[C@@H](CCCCN)C(=O)NCC(=O)O [KLR-70] (H-RRGKKLLLLLKKKG-OH) | – | only weakly reduces the GroEL/ES-mediated refolding of luciferase | 41 to 83 µg/mL | 890 ± 390 nM | 158 ± 73 nM | mostly unordered; also recorded: predominantly unstructured in solution | fully inhibits K/J/E-mediated luciferase refolding | does not have any influence on apoMb production | nascent protein synthesis is not disrupted | Partial inhibition of protein expression | up to 150 μM |
| CC[C@H](C)[C@H](NC(=O)[C@@H](CCCNC(=N)N)NC(=O)[C@H](CCCNC(=N)N)NC(=O)[C@@H]1CCCN1C(=O)[C@@H]1CCCN1C(=O)[C@H](CCCNC(=N)N)NC(=O)[C@@H]1CCCN1C(=O)[C@H](CCCNC(=N)N)NC(=O)[C@@H]1CCCN1C(=O)[C@H](CC(C)C)NC(=O)[C@H](Cc1ccc(O)cc1)NC(=O)[C@@H]1CCCN1C(=O)[C@@H]1CCCN1C(=O)[C@H](CCCCN)NC(=O)[C@H](CC(=O)O)NC(=O)[C@@H](N)C(C)C)C(=O)N[C@@H](Cc1ccc(O)cc1)C(=O)N[C@@H](CC(N)=O)C(=O)N[C@H](CCCNC(=N)N)C(N)=O [Onc112, reference compound] (H-VDKPPYLPRPRPPR[dR]IYN[dR]-NH2) | – | – | 5 µg/mL (≈ 2.09 µM) | – | – | – | – | – | – | – | – |
